Reference: ChEMBL document CHEMBL1795296, “Synthesis, structural elucidation, DNA-PK inhibition, homology modelling and anti-platelet activity of morpholino-substituted-1,3-naphth-oxazines” (Bioorg Med Chem, 2011)

Key:
[1] = biological target: T1, DNA-dependent protein kinase catalytic subunit (Homo sapiens, UniProt P78527); experiment: Inhibition of purified DNA-PK by ADP-Glo Kinase assay
In short: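 Reaction used 5× buffer (250 mM Hepes, 500 mM KCl, 50 mM MgCl2, 1 mM EGTA, 0.5 mM EDTA, 5 mM DTT) diluted to 1×, with BSA and ATP (0.5 mM stock). Drug or water added; 30 °C, 5 min. ADP read by ADP-Glo luminescence; IC50 from curve fitting.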

Platelet = experiment: Anti-platelet activity in human blood assessed as inhibition of collagen induced human platelet aggregation; format: functional, cell-based
In short: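 Collagen-triggered aggregation measured optically in a two-channel platelet aggregometer.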

[2] = biological target: T1, DNA-dependent protein kinase catalytic subunit; experiment: Inhibition of DNA-PK
In short: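 The buffer was 1× reaction buffer of Hepes, KCl, MgCl2, EGTA, EDTA and DTT, with drug or water added. Reactions ran 5 min at 30 °C. ADP formed was read by ADP-Glo luminescence, and IC50 was obtained by curve fitting.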

T1 sequence (P78527 whole entry): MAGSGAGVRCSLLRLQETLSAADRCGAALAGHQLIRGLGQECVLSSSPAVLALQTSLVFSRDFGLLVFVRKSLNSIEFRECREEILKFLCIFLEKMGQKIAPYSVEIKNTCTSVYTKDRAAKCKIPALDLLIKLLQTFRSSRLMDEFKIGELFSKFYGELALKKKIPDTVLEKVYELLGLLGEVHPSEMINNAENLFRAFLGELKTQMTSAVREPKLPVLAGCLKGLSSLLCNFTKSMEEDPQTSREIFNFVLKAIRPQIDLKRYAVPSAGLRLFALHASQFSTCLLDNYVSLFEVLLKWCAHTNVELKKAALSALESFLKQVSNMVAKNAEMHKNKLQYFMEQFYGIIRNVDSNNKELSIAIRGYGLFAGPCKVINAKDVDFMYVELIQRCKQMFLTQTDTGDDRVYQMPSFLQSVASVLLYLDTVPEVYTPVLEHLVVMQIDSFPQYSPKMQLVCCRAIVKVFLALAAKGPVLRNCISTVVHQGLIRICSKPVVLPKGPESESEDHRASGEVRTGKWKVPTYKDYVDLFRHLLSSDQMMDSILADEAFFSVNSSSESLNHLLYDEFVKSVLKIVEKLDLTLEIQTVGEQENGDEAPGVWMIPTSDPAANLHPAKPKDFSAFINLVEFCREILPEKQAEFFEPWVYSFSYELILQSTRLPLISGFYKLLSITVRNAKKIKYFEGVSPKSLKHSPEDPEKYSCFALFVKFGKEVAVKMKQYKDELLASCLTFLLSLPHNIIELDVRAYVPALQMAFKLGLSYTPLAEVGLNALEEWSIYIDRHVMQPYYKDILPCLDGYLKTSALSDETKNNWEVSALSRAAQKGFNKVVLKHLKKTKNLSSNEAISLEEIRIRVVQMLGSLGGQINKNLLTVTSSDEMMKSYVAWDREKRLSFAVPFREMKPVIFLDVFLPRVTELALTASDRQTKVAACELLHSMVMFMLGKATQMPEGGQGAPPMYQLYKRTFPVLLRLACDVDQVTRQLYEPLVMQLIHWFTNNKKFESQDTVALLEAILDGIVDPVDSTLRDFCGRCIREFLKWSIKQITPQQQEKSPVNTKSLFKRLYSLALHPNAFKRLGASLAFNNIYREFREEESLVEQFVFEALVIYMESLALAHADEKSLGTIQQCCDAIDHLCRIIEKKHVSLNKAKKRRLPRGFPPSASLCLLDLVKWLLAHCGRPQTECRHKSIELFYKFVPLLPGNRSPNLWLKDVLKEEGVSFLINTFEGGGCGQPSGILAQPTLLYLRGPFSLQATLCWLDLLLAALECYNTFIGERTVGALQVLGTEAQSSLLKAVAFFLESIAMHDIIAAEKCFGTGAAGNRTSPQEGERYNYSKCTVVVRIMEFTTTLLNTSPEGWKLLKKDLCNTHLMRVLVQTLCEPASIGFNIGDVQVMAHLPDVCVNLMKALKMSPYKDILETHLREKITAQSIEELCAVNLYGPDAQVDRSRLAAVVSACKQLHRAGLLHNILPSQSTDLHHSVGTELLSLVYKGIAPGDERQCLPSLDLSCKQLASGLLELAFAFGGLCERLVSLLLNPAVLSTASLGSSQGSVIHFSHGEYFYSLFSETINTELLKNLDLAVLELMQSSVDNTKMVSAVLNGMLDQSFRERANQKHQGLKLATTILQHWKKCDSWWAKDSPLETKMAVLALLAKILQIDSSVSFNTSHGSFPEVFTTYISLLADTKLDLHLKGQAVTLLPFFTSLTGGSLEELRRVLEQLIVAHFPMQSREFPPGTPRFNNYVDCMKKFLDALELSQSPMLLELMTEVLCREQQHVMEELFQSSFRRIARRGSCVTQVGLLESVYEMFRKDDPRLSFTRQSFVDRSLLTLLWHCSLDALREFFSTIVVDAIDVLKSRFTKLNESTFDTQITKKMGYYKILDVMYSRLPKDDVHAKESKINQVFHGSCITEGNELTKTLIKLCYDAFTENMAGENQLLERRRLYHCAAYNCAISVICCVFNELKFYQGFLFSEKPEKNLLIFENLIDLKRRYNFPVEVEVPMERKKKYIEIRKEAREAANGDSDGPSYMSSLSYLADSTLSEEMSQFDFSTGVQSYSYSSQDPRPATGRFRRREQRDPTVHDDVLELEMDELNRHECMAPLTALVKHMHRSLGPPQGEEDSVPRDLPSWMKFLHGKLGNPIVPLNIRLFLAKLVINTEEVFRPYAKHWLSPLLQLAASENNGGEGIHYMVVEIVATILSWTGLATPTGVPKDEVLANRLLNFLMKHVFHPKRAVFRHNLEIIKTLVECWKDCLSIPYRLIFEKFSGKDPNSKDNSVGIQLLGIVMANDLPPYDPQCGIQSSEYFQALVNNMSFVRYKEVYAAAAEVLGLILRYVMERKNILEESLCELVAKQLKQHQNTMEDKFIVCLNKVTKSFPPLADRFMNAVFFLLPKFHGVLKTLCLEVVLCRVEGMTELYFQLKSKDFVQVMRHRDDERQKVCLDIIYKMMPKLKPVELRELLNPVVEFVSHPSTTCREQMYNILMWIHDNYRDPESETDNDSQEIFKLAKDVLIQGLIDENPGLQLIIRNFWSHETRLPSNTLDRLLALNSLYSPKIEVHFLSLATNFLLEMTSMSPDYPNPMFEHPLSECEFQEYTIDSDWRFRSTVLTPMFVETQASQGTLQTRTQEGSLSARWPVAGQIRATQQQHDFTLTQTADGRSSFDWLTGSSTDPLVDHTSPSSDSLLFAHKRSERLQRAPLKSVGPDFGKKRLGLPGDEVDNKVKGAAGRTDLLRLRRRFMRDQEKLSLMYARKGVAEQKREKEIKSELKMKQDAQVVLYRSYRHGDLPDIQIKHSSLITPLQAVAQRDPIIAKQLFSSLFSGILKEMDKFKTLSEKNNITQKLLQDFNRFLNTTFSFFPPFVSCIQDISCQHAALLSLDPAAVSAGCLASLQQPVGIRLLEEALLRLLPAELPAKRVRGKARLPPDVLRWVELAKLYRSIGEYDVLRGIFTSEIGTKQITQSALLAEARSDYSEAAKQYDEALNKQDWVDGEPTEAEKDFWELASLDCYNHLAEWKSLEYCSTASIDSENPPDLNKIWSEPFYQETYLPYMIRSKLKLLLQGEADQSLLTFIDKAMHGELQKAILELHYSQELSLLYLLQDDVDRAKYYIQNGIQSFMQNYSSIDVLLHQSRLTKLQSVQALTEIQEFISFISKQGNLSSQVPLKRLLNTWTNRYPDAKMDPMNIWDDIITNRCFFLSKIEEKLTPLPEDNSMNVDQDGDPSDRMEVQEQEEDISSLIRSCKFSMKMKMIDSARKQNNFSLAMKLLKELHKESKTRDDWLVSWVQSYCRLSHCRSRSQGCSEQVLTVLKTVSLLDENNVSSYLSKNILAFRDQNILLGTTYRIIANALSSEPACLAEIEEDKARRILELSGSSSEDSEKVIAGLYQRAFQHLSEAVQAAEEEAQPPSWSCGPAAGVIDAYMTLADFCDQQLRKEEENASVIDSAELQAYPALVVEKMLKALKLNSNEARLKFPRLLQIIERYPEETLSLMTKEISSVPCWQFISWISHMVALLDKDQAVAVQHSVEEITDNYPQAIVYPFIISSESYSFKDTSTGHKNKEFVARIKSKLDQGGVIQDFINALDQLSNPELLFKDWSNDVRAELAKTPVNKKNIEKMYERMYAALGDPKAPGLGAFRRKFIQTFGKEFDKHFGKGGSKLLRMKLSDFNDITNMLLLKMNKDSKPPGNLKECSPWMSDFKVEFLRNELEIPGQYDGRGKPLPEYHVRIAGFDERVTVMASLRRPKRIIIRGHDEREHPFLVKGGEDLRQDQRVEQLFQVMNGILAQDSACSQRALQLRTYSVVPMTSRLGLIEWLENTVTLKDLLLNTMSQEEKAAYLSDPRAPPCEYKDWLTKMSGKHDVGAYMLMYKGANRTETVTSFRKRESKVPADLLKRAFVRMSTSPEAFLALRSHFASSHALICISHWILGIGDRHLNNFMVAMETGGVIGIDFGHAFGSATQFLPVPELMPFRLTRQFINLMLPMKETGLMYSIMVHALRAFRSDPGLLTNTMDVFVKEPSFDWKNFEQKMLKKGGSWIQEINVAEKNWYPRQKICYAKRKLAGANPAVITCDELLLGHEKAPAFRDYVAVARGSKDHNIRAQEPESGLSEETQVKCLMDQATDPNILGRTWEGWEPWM

With `O=c1nc(N2CCOCC2)oc2cc3c(OCc4ccccn4)cccc3cc12` the IC50 [1] was 0.93 µM and the IC50 (Platelet) was no less than 100 µM.

Work on `CN1CCN(CCOc2cc3c(=O)nc(N4CCOCC4)oc3c3ccccc23)CC1` yielded an IC50 [1] of 0.76 µM and an IC50 (Platelet) of 100 µM.

With `O=c1nc(N2CCOCC2)oc2cc3ccc(OCc4ccccn4)cc3cc12` the IC50 [1] was 0.096 µM and the IC50 (Platelet) was 100 µM.

Work on `O=c1nc(N2CCOCC2)oc2ccc3ccccc3c12` yielded an IC50 [1] of 0.72 µM and an IC50 (Platelet) of 450 µM.

Molecule `CN1CCN(CCOc2cccc3cc4c(=O)nc(N5CCOCC5)oc4cc23)CC1` has an IC50 [1] of 3.09 µM and an IC50 (Platelet) of 100 µM.

With `O=c1nc(N2CCOCC2)oc2c1cc(OCc1ccccn1)c1ccccc12` the IC50 [1] was 2.43 µM and the IC50 (Platelet) was 100 µM.

Molecule `O=c1nc(N2CCOCC2)oc2cc3ccc(OCc4cccnc4)cc3cc12` has an IC50 [1] of 1.7 µM and an IC50 (Platelet) of 55 µM.

Molecule `O=c1cc(N2CCOCC2)oc2c1ccc1ccccc12` has an IC50 [2] of 0.3 µM.

With `O=c1nc(N2CCOCC2)oc2c1cc(OCc1cccnc1)c1ccccc12` the IC50 [1] was 0.717 µM and the IC50 (Platelet) was 100 µM.

Molecule `CN1CCN(CCOc2ccc3cc4oc(N5CCOCC5)nc(=O)c4cc3c2)CC1` has an IC50 [1] of 0.19 µM and an IC50 (Platelet) of 100 µM.

Molecule `O=c1nc(N2CCOCC2)oc2c1ccc1ccccc12` has an IC50 [1] of 0.42 µM and an IC50 (Platelet) of 280 µM.

For `O=c1nc(N2CCOCC2)oc2cc3c(OCc4cccnc4)cccc3cc12`, the IC50 [1] was 0.33 µM and the IC50 (Platelet) was 85 µM.

With `O=c1nc(N2CCOCC2)oc2cc3ccccc3cc12` the IC50 [1] was 6.5 µM and the IC50 (Platelet) was 155 µM.
